Source: ChEMBL document CHEMBL1145585, “Discovery of novel 4-amino-6-arylaminopyrimidine-5-carbaldehyde oximes as dual inhibitors of EGFR and ErbB-2 protein tyrosine kinases” (Bioorg Med Chem Lett, 2008)

Experiments:
Format in all cases: ADME, organism-based
[1] = Bioavailability in Sprague-Dawley rat at 2 mg/kg, iv and 10 mg/kg, po; settings: in vivo
In short: (§1)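 Sprague–Dawley rats were dosed 2 mg/kg iv in 10% solutol in D5W and 10 mg/kg po in 0.5% hydroxypropyl methylcellulose. Plasma levels were followed to derive the pharmacokinetic parameters.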

[2] = Cmax in Sprague-Dawley rat at 10 mg/kg, po; parameters: dose 10 mg/kg, route oral; settings: in vivo; in short: as §1
[3] = Half life in Sprague-Dawley rat at 10 mg/kg, po; parameters: dose 10 mg/kg, route oral; settings: in vivo; in short: as §1
[4] = Clearance in Sprague-Dawley rat at 2 mg/kg, iv and 10 mg/kg, po; settings: in vivo; in short: as §1
[5] = Tmax in Sprague-Dawley rat at 10 mg/kg, po; parameters: dose 10 mg/kg, route oral; settings: in vivo; in short: as §1
[6] = Volume of distribution at steady state in Sprague-Dawley rat at 2 mg/kg, iv and 10 mg/kg, po; settings: in vivo, read-out: Vdss; in short: as §1
[7] = AUC in Sprague-Dawley rat at 10 mg/kg, po; parameters: dose 10 mg/kg, route oral; settings: plasma; in short: as §1

For CO/N=C/c1c(N)ncnc1Nc1ccc(OCc2ccccc2)c(Cl)c1, the bioavailability [1] was 15%, the Cmax [2] was 5.7 µM and the half-life [3] was 8.4 h. It also gave a clearance [4] of 3.56 mL/min/kg, a Tmax [5] of 0.63 h and a Vd [6] of 0.17 L/kg. For the same molecule, the AUC [7] was 19.3 µM·h.
